Laboratory results reported in ChEMBL document CHEMBL1121408, “Cyclophosphamide potentiation and aldehyde oxidase inhibition by phosphorylated aldehydes and acetals” (J Med Chem, 1980).

Tests used:
Mus musculus [1] = experiment: Percent increase in life span of mice bearing L1210 ascites cells compared to control (in vivo); type: functional
Summary of the method: (§1)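 BDF1 female mice (18-20 g), groups of six, implanted ip with 10^5 L1210 ascites cells. On day 1 (24 h later), a single ip injection of test agent at 200 mg/kg, alone or with cyclophosphamide at 100 mg/kg, as a solution or suspension in 5% Tween 80 in normal saline, pH 4. Acetals were heated at 80 °C for 2 h just before injection. Vehicle-only controls were run. Deaths were recorded daily. %ILS = (mean treated life span − mean control)/mean control × 100, with survivors capped at 30 days. Survival was scored as the percent of each group alive 50 days after day 1.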

Mus musculus [2] = experiment: Percent animals surviving 50 days from day 1 (in vivo); type: functional; summary of the method: as §1

Row | SMILES | ILC (Mus musculus [1]) [%] | Cures (Mus musculus [2]) [%]
1 | CCOP(=O)(CC=O)OCC | 180 | 67
2 | CCOC(CCP(=O)(OCC)OCC)OCC | 204 | 83
3 | CCOP(=O)(CCC=O)c1ccccc1 (stereo not given) | 175 | 83
4 | CCOC(CCP(=O)(OCC)c1ccccc1)OCC (stereo not given) | 166 | 50
5 | Cc1ncc(CO)c(C=O)c1O [PYRIDOXAL] | 164 | 33
